Source: ChEMBL document CHEMBL5678814, “Novel Mps1 Kinase Inhibitors with Potent Antitumor Activity” (Mol Cancer Ther, 2016)
Activity calls are given as the source filed them. No cut-off for these calls is given here.

Tests used:
[1] = test system: HCT-116; test: Antiproliferative activity against human TP53 wildtype HCT-116 cells assessed as cell growth inhibition incubated for 96 hrs by crystal violet staining; settings: HCT-116, 96 h
[2] = test system: MDA-MB-453; test: Antiproliferative activity against human MDA-MB-453 cells assessed as cell growth inhibition incubated for 96 hrs by crystal violet staining; settings: MDA-MB-453, 96 h
[3] = test system: Granta-519; test: Antiproliferative activity against human Granta-519 cells assessed as cell growth inhibition incubated for 96 hrs by MTS assay; type: functional, cell-based; settings: Granta-519, 96 h
[4] = biological target: Mitogen-activated protein kinase 9 (Homo sapiens, UniProt P45984); test: Binding affinity to JNK2 (unknown origin) assessed as dissociation constant
Mitogen-activated protein kinase 9, sequence (P45984 whole entry): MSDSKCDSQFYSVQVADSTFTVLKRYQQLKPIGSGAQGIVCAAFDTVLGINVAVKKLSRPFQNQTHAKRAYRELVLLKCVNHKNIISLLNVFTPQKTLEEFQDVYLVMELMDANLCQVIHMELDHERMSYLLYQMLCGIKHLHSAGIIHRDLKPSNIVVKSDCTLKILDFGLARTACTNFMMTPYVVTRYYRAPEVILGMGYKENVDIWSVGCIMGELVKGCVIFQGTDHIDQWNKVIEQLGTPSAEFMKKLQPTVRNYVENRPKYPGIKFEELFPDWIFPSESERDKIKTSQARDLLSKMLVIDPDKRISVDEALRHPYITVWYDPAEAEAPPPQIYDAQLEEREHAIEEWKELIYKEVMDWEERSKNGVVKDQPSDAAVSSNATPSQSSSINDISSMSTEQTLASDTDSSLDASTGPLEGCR

[5] = test system: COLO-829; test: Antiproliferative activity against human COLO-829 cells assessed as cell growth inhibition incubated for 96 hrs by crystal violet staining; settings: COLO-829, 96 h
[6] = test system: L-363; test: Antiproliferative activity against human L-363 cells assessed as cell growth inhibition incubated for 96 hrs by crystal violet staining; settings: L-363, 96 h
[7] = Volume of distribution at steady state in male Wistar rat plasma at 0.5 mg/kg, iv measured after 24 hrs by LC/-MS/MS analysis; type: ADME, organism-based; settings: read-out: Vdss
[8] = test system: NCI-H2052; test: Antiproliferative activity against human NCI-H2052 cells assessed as cell growth inhibition incubated for 96 hrs by crystal violet staining; settings: NCI-H2052, 96 h
[9] = test system: A2780cis; settings: Homo sapiens, dose 2.5 mg/kg, route po, time 7.0 day
[10] = biological target: Serine/threonine-protein kinase 38 (Homo sapiens, UniProt Q15208); test: Binding affinity to NDR1 (unknown origin) assessed as dissociation constant
Serine/threonine-protein kinase 38, sequence (Q15208 whole entry): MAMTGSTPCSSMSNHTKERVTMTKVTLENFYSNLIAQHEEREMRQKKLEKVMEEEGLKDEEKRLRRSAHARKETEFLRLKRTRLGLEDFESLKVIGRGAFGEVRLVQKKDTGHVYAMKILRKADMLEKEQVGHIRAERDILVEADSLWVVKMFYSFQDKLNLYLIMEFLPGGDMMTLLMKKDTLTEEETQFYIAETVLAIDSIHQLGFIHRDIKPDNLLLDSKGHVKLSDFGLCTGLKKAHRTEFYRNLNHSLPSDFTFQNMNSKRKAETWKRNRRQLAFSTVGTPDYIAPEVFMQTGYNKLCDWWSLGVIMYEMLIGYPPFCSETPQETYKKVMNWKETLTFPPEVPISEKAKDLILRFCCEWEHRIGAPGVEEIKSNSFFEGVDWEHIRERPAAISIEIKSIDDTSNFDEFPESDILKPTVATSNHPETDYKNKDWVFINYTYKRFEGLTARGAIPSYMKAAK

[11] = biological target: Serine/threonine-protein kinase mTOR (Homo sapiens, UniProt P42345); test: Binding affinity to MTOR (unknown origin) assessed as dissociation constant
[12] = test system: SNU-16; test: Antiproliferative activity against human SNU-16 cells assessed as cell growth inhibition incubated for 96 hrs by MTS assay; type: functional, cell-based; settings: SNU-16, 96 h
[13] = test system: RPMI-7951; test: Antiproliferative activity against human RPMI-7951 cells assessed as cell growth inhibition incubated for 96 hrs by crystal violet staining; settings: RPMI-7951, 96 h
[14] = test system: NCI-H2009; test: Antiproliferative activity against human NCI-H2009 cells assessed as cell growth inhibition incubated for 96 hrs by crystal violet staining; settings: NCI-H2009, 96 h
[15] = test system: NCI-H292; test: Antiproliferative activity against human NCI-H292 cells assessed as cell growth inhibition incubated for 96 hrs by crystal violet staining; settings: NCI-H292, 96 h
[16] = In vivo inhibition of Mps1 in NMRI mouse assessed as MTD at => 1 mg/kg,po administered twice daily for 2 days and measured after 3 days relative to control; type: functional; settings: time 2 day
[17] = test system: NCI-H526; test: Antiproliferative activity against human NCI-H526 cells assessed as cell growth inhibition incubated for 96 hrs by MTS assay; type: functional, cell-based; settings: NCI-H526, 96 h
[18] = test system: SK-MEL3; test: Antiproliferative activity against human SK-MEL3 cells assessed as cell growth inhibition incubated for 96 hrs by crystal violet staining; settings: SK-MEL3, 96 h
[19] = test system: NCI-H1299; test: Antiproliferative activity against human NCI-H1299 cells assessed as cell growth inhibition incubated for 96 hrs by crystal violet staining; settings: NCI-H1299, 96 h
[20] = test system: HCT-15; test: Antiproliferative activity against human HCT-15 cells assessed as cell growth inhibition incubated for 96 hrs by crystal violet staining; settings: HCT-15, 96 h
[21] = test system: NCI-H661; test: Antiproliferative activity against human NCI-H661 cells assessed as cell growth inhibition incubated for 96 hrs by MTS assay; type: functional, cell-based; settings: NCI-H661, 96 h
[22] = test system: SAOS-2; test: Antiproliferative activity against human SAOS-2 cells assessed as cell growth inhibition incubated for 96 hrs by MTS assay; type: functional, cell-based; settings: SAOS-2, 96 h
[23] = test system: SK-N-AS; test: Antiproliferative activity against human SK-N-AS cells assessed as cell growth inhibition incubated for 96 hrs by crystal violet staining
[24] = test system: MIA PaCa-2; test: Antiproliferative activity against human MIA PaCa-2 cells assessed as cell growth inhibition incubated for 96 hrs by crystal violet staining; settings: MIA PaCa-2, 96 h
[25] = test system: SK-OV-3; test: Antiproliferative activity against human SK-OV-3 cells assessed as cell growth inhibition incubated for 96 hrs by crystal violet staining; settings: SK-OV-3, 96 h
[26] = test system: SK-MES-1; test: Antiproliferative activity against human SK-MES-1 cells assessed as cell growth inhibition incubated for 96 hrs by MTS assay; type: functional, cell-based; settings: SK-MES-1, 96 h
[27] = test system: VCaP; test: Antiproliferative activity against human VCaP cells assessed as cell growth inhibition incubated for 96 hrs by MTS assay; type: functional, cell-based
[28] = test system: Calu-6; test: Antiproliferative activity against human Calu-6 cells assessed as cell growth inhibition incubated for 96 hrs by crystal violet staining; settings: Calu-6, 96 h
[29] = test system: LoVo; test: Antiproliferative activity against human LoVo cells assessed as cell growth inhibition incubated for 96 hrs by crystal violet staining
[30] = test system: LAPC4; test: Antiproliferative activity against human LAPC4 cells assessed as cell growth inhibition incubated for 96 hrs by MTS assay; type: functional, cell-based; settings: LAPC4, 96 h
[31] = Half life in male CD1 mouse plasma at 0.5 mg/kg, iv measured after 24 hrs by LC/-MS/MS analysis; type: ADME, organism-based
How it was run: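 Male CD1 mice received a single iv bolus of 0.5 mg/kg in 1% DMSO/99% plasma. Plasma was sampled at 2, 5, 15, 30 and 45 min and at 1, 2, 4, 6, 8 and 24 h, precipitated with ice-cold acetonitrile (1:5), and supernatants were run by LC/MS-MS. Parameters were estimated from plasma concentration data, with AUC by the log-linear trapezoidal rule.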

[32] = test system: SJRH30; test: Antiproliferative activity against human Rh30 cells assessed as cell growth inhibition incubated for 96 hrs by MTS assay; type: functional, cell-based; settings: SJRH30, 96 h
[33] = Half life in male Wistar rat plasma at 0.5 mg/kg, iv measured after 24 hrs by LC/-MS/MS analysis; type: ADME, organism-based

COc1cc(S(C)(=O)=O)ccc1Nc1nc2ccc(-c3ccc(NC(=O)[C@H](C)c4ccc(F)cc4)cc3)cn2n1 [BAY-1161909]
IC50 [1]: 42 nM | IC50 [2]: > 3000 nM | IC50 [3]: 240 nM | Kd [4]: 160 nM | IC50 [5]: 300 nM | IC50 [6]: 32 nM | Vd [7]: 2.4 L/kg | IC50 [8]: 96 nM | inhibition [9]: Active | Kd [10]: 40000 nM | Kd [11]: 40000 nM | IC50 [12]: 88 nM | IC50 [13]: 280 nM | IC50 [14]: 560 nM | IC50 [15]: 190 nM | MED [16]: >=40% | IC50 [17]: 100 nM | IC50 [18]: 53 nM | IC50 [19]: 120 nM | IC50 [20]: 110 nM | IC50 [21]: 260 nM | IC50 [22]: 520 nM | IC50 [23]: 97 nM | IC50 [24]: 1000 nM | IC50 [25]: 3700 nM | IC50 [26]: 210 nM | IC50 [27]: > 3000 nM | IC50 [28]: > 3000 nM | IC50 [29]: 95 nM | IC50 [30]: 130 nM | half-life [31]: 4.9 h | IC50 [32]: 450 nM | half-life [33]: 14 h
